Legend:
B16 [1] = experiment: Cytotoxic activity against solid tumor, B16 (murine melanoma) Concentration of agent required to reduce cell viability by 50%; format: functional, cell-based; settings: Mus musculus
In short: (§1)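 Modified MTT assay. Cells seeded per well with graded drug: CHO 2.5 × 10^3, B16 5 × 10^3, P388 and LLC 10^4, HL-60 and LoVo 5 × 10^4. After 68 h, MTT (2.5 mg/mL) added for 4 h at 37 °C. Formazan dissolved in DMSO and A550 read. Inhibition taken as fractional A550 decrease vs control. IC50/IC90 from Chou's median-effect equation.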

[2] = test system: Lewis lung carcinoma cell line; experiment: Cytotoxic activity against solid tumor LLC(Lewis lung carcinoma), concentration of agent required to reduce cell viability by 50%; format: functional, cell-based; settings: Mus musculus; in short: as §1
[3] = Ratio of antilog(mean log IC90 in bone marrow sample) and antolog(mean log IC90) in HL-60); format: functional
In short: (§2)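 Second-stage assay on HL-60 (5 × 10^4/well) and soybean-agglutinin-negative mononuclear marrow cells (5 × 10^5/well) from six healthy donors. Four wells per concentration, 48 h at 37 °C, then [125I]iododeoxyuridine plus fluorodeoxyuridine for 18 h. Inhibition from fractional uptake decrease; IC50/IC90 by median-effect equation. Ranges are antilog(mean log ± 2SD); ratios use mean antilogs.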

[4] = Ratio of antilog(mean log IC50 in bone marrow sample) and antolog(mean log IC90) in HL-60); format: functional; in short: as §2
[5] = test system: Lewis lung carcinoma cell line; experiment: Cytotoxic activity against solid tumor LLC(Lewis lung carcinoma), concentration of agent required to reduce cell viability by 90%; not observed; format: functional, cell-based; settings: Mus musculus; in short: as §1
P388 [6] = experiment: Cytotoxic activity Murine Lymphocytic Leukemia P388 Concentration of agent required to reduce cell viability by 90%; format: functional; settings: Mus musculus; in short: as §1
HL-60 [7] = experiment: Cytotoxic activity against Human promyelocytic Leukemia HL-60 Concentration of agent required to reduce cell viability by 90%; format: functional; in short: as §1
[8] = Ratio of antilog(mean log IC50 in bone marrow sample) and antolog(mean log IC50) in HL-60); format: functional; in short: as §2
LoVo [9] = experiment: Cytotoxic activity against solid tumor, LoVo, (human colon adenocarcinoma) Concentration of agent required to reduce cell viability by 50%; format: functional, cell-based; in short: as §1
B16 [10] = experiment: Cytotoxic activity against solid tumor, B16 (murine melanoma) Concentration of agent required to reduce cell viability by 90%; Not observed; format: functional, cell-based; settings: Mus musculus; in short: as §1
HL-60 [11] = experiment: Cytotoxic activity against Human promyelocytic Leukemia HL-60 Concentration of agent required to reduce cell viability by 50%; format: functional, cell-based; in short: as §1
LoVo [12] = experiment: Cytotoxic activity against solid tumor, LoVo, (human colon adenocarcinoma) Concentration of agent required to reduce cell viability by 90%; format: functional; in short: as §1
CHO [13] = experiment: Cytotoxic activity against solid tumor, CHO (Chinese hamster ovaric carcinoma) Concentration of agent required to reduce cell viability by 90%; Not observed; format: functional, cell-based; settings: Cricetulus griseus; in short: as §1
Homo sapiens [14] = species on record: Homo sapiens; experiment: Relative cytotoxicity against Human bone marrow samples; Value is in range, activity expressed as IC90; format: functional; in short: as §2
HL-60 [15] = experiment: Relative cytotoxicity against Human promyelocytic Leukemia(HL-60) cells; Value is in range, activity expressed as IC90; format: functional; in short: as §2
HL-60 [16] = experiment: Relative cytotoxicity against Human promyelocytic Leukemia(HL-60) cells; Value is in range, activity expressed as IC50; format: functional, cell-based; in short: as §2
P388 [17] = experiment: Cytotoxic activity against Murine Lymphocytic Leukemia P388 Concentration of agent required to reduce cell viability by 50%; format: functional, cell-based; settings: Mus musculus; in short: as §1
Homo sapiens [18] = species on record: Homo sapiens; experiment: Relative cytotoxicity against Human bone marrow samples; Value is in range, activity expressed as IC50; format: functional; in short: as §2
CHO [19] = experiment: Cytotoxic activity against solid tumor, CHO (Chinese hamster ovaric carcinoma) Concentration of agent required to reduce cell viability by 50%; format: functional, cell-based; settings: Cricetulus griseus; in short: as §1
P388 [20] = experiment: Cytotoxic activity against murine lymphocytic leukemia P388 concentration of agent required to reduce cell viability by 50%; format: functional, cell-based; settings: Mus musculus; in short: as §1
[21] = Ratio of cytotoxicity of compound towards bone marrow sample and to that of HL-60 was determined as IC50BM/IC50HL; format: functional; in short: as §2
[22] = Ratio of cytotoxicity of compound towards bone marrow sample and to that of HL-60 was determined as IC50BM/IC90HL; format: functional; in short: as §2
B16 [23] = experiment: Cytotoxic activity against solid tumor, B16 (murine melanoma) concentration of agent required to reduce cell viability by 50%; format: functional, cell-based; settings: Mus musculus; in short: as §1
LoVo [24] = experiment: Cytotoxic activity against solid tumor, LoVo, (human colon adenocarcinoma) concentration of agent required to reduce cell viability by 50%; format: functional, cell-based; in short: as §1
CHO [25] = experiment: Cytotoxic activity against solid tumor, CHO (Chinese hamster ovaric carcinoma) concentration of agent required to reduce cell viability by 90%; format: functional; settings: Cricetulus griseus; in short: as §1
CHO [26] = experiment: Cytotoxic activity against solid tumor, CHO (Chinese hamster ovaric carcinoma) concentration of agent required to reduce cell viability by 50%; format: functional, cell-based; settings: Cricetulus griseus; in short: as §1
B16 [27] = experiment: Cytotoxic activity against solid tumor, B16 (murine melanoma) concentration of agent required to reduce cell viability by 90%; format: functional; settings: Mus musculus; in short: as §1
Homo sapiens [28] = species on record: Homo sapiens; experiment: Relative cytotoxicity against human bone marrow samples; format: functional; in short: as §2
HL-60 [29] = experiment: (§3) Relative cytotoxicity against human promyelocytic leukemia(HL-60) cells; format: functional, cell-based; in short: as §2
P388 [30] = experiment: In vivo antitumor activity against Murine P388 Leukemia at 6.67 mg/kg dose;(Median survival time of treated mice)/(median survival time of controls) x100; format: functional, Mus musculus
In short: (§4)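 Female BD2F1 mice (8 weeks, 20-22 g), eight per group, given 10^5 P388 cells ip on day 0. From 24 h later, drug was given ip once daily for 9 days as a micronized suspension in 0.5% carboxymethylcellulose. Deaths were recorded daily over a 33-day study. %T/C = median survival time of treated / median survival time of controls × 100; >125 taken as significant.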

HL-60 [31] = experiment: Cytotoxic activity against human promyelocytic leukemia HL-60 concentration of agent required to reduce cell viability by 90%; format: functional; in short: as §1
[32] = Ratio of cytotoxicity of compound towards bone marrow sample and to that of HL-60 was determined as IC90BM/IC90HL; format: functional; in short: as §2
HL-60 [33] = experiment: as §3; format: functional; in short: as §2
LoVo [34] = experiment: Cytotoxic activity against solid tumor, LoVo, (human colon adenocarcinoma) concentration of agent required to reduce cell viability by 90%; format: functional; in short: as §1
P388 [35] = experiment: In vivo antitumor activity against Murine P388 Leukemia at 20 mg/kg dose;(Median survival time of treated mice)/(median survival time of controls) x100; format: functional, Mus musculus; in short: as §4
P388 [36] = experiment: In vivo antitumor activity against Murine P388 Leukemia at 60 mg/kg dose;(Median survival time of treated mice)/(median survival time of controls) x100; format: functional, Mus musculus; in short: as §4
HL-60 [37] = experiment: Cytotoxic activity against human promyelocytic leukemia HL-60 concentration of agent required to reduce cell viability by 50%; format: functional, cell-based; in short: as §1
[38] = test system: Lewis lung carcinoma cell line; experiment: Cytotoxic activity against solid tumor LLC(Lewis lung carcinoma), concentration of agent required to reduce cell viability by 90%; format: functional; settings: Mus musculus; in short: as §1
P388 [39] = experiment: Cytotoxic activity against murine lymphocytic leukemia P388 concentration of agent required to reduce cell viability by 90%; format: functional; settings: Mus musculus; in short: as §1
P388 [40] = experiment: In vivo antitumor activity against Murine P388 Leukemia at 50 mg/kg dose;(Median survival time of treated mice)/(median survival time of controls) x100; format: functional, Mus musculus; in short: as §4
CHO [41] = experiment: Cytotoxic activity against solid tumor, CHO (Chinese hamster ovaric carcinoma) Concentration of agent required to reduce cell viability by 90%; format: functional; settings: Cricetulus griseus; in short: as §1
P388 [42] = experiment: In vivo antitumor activity against Murine P388 Leukemia at 75 mg/kg dose;(Median survival time of treated mice)/(median survival time of controls) x100; format: functional, Mus musculus; in short: as §4
P388 [43] = experiment: In vivo antitumor activity against Murine P388 Leukemia at 100 mg/kg dose;(Median survival time of treated mice)/(median survival time of controls) x100; format: functional, Mus musculus; in short: as §4
P388 [44] = experiment: In vivo antitumor activity against Murine P388 Leukemia at 25 mg/kg dose;(Median survival time of treated mice)/(median survival time of controls) x100; format: functional, Mus musculus; in short: as §4
B16 [45] = experiment: Cytotoxic activity against solid tumor, B16 (murine melanoma) Concentration of agent required to reduce cell viability by 90%; format: functional; settings: Mus musculus; in short: as §1
[46] = test system: bone marrow cells (human); experiment: Relative cytotoxicity against Human bone marrow samples; Value is in range, activity expressed as IC90
[47] = test system: bone marrow cells (human); experiment: Relative cytotoxicity against Human bone marrow samples; Value is in range, activity expressed as IC50

SMILES	IC50 (B16 [1])	IC50 [2]	Ratio [3]	Ratio [4]	IC90 (P388 [6])	IC90 (HL-60 [7])	Ratio [8]	IC50 (LoVo [9])	IC50 (HL-60 [11])	IC90 (LoVo [12])	IC90 (Homo sapiens [14])	IC90 (HL-60 [15])	IC50 (HL-60 [16])	IC50 (P388 [17])	IC50 (Homo sapiens [18])	IC50 (CHO [19])	IC50 (P388 [20])	Ratio [21]	Ratio [22]	IC90 [38]	other results
CCN(CC)CCn1c2cc(N3CCC(O)CC3)c(N)cc2c(=O)c2c(O)cc(O)cc21	1.7 µM	8.7 µM	1.1	0.3	1.6 µM	3.6 µM	0.4	> 32 µM	2.2 µM	> 32 µM	0.672 µM	0.657 µM	0.51 µM	0.62 µM	0.168 µM	23 µM	–	–	–	–	IC90 [5]: Not observed; IC90 (B16 [10]): Not observed; IC90 (CHO [13]): Not observed
CCN(CC)CCn1c2cc(Cl)c(N)cc2c(=O)c2c(O)cc(OC)cc21	–	5 µM	–	–	–	–	–	–	–	–	–	–	–	–	–	–	3.8 µM	1.2	0.8	11 µM	IC50 (B16 [23]): 1.6 µM; IC50 (LoVo [24]): 1.5 µM; IC90 (CHO [25]): 5.9 µM; IC50 (CHO [26]): 1.1 µM; IC90 (B16 [27]): 4 µM; IC50 (Homo sapiens [28]): 3.26 µM; IC90 (Homo sapiens [28]): 14.8 µM; IC50 (HL-60 [29]): 1.86 µM; T/C (P388 [30]): 83%; IC90 (HL-60 [31]): 8.4 µM; Ratio [32]: 4.1; IC90 (HL-60 [33]): 2.93 µM; IC90 (LoVo [34]): 6.3 µM; T/C (P388 [35]): 97%; T/C (P388 [36]): 100%; IC50 (HL-60 [37]): 4.2 µM; IC90 (P388 [39]): 8 µM
CCN(CC)CCn1c2cc(Cl)c(N)cc2c(=O)c2c(O)cc(O)cc21	1 µM	3.6 µM	0.7	0.2	3.5 µM	10 µM	0.3	5.4 µM	3.9 µM	14 µM	6.46 µM	5.74 µM	3.61 µM	1.4 µM	1.52 µM	1.5 µM	–	–	–	11 µM	T/C (P388 [40]): 109%; IC90 (CHO [41]): 6.3 µM; T/C (P388 [42]): 110%; T/C (P388 [43]): 111%; T/C (P388 [44]): 105%; IC90 (B16 [45]): 5.9 µM
COc1cc([C@@H]2c3cc4c(cc3[C@@H](O[C@@H]3O[C@@H]5CO[C@@H](C)O[C@H]5[C@H](O)[C@H]3O)[C@H]3COC(=O)[C@H]23)OCO4)cc(OC)c1O [ETOPOSIDE]	–	1.1 µM	–	–	–	–	–	–	–	–	–	–	–	–	–	–	0.24 µM	1.8	0.9	4.5 µM	IC50 (B16 [23]): 0.32 µM; IC50 (LoVo [24]): 2.3 µM; IC90 (CHO [25]): 7.7 µM; IC50 (CHO [26]): 0.35 µM; IC90 (B16 [27]): 1.9 µM; IC50 (Homo sapiens [28]): 0.99 µM; IC90 (Homo sapiens [28]): 7.02 µM; IC50 (HL-60 [29]): 0.367 µM; IC90 (HL-60 [31]): 3.1 µM; Ratio [32]: 5.6; IC90 (HL-60 [33]): 0.73 µM; IC90 (LoVo [34]): 44 µM; IC50 (HL-60 [37]): 1.2 µM; IC90 (P388 [39]): 0.63 µM
O=C1c2c(O)ccc(O)c2C(=O)c2c(NCCNCCO)ccc(NCCNCCO)c21 [MITOXANTRONE]	–	–	11.6	2.1	–	–	4.8	–	–	–	–	8.03 µM	3.35 µM	–	–	–	–	–	–	–	IC90 [46]: 38.7 µM; IC50 [47]: 27.6 µM

Source: ChEMBL document CHEMBL1132240, “Design and synthesis of modified quinolones as antitumoral acridones” (J Med Chem, 1999)
